High-throughput results as filed in PubChem.
The list is not random: actives were taken first. Their share in the collection is about 3.1%.
hERG rescue – compounds protecting human hERG from proarrhythmic drug block; Q12809; CHO-hERG, FluxOR thallium flux, dofetilide IC70 present; activation (rescue from dofetilide block), less the hit threshold, % at 10 µM; hit rate 0.51% among 310,000;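 active = activation above the mean of controls blocked by dofetilide plus 5 SD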;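 note: thallium influx through hERG after potassium depolarization seen as dye fluorescence rise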
KCNQ1 inh – inhibitors of human KCNQ1 potassium channel. CHO-K1 KCNQ1, FluxOR thallium flux fluorescence; stronger effect = higher value. P51787. hit rate 1.3% among 310,000. B-score at 10 µM;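 active = compounds whose thallium flux B-score, printed positive for inhibition, exceeds three library SD while starting fluorescence stays within three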;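 note: channel opened by potassium depolarization with thallium stimulus after 20 min compound exposure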
KCNK9 inh – blocks the human KCNK9 two-pore domain potassium channel; HEK293 KCNK9, FluxOR thallium flux fluorescence; stronger effect = lower value; hit rate 1.2% among 310,000; B-score at 10 µM; Q9NPC2;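 active = ratio B-score over 3 SD below the library mean, with starting fluorescence within 5 SD of its mean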;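 note: negative B-score means less thallium flux so channel inhibition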
KCNQ1 pot – potentiators or activators of human KCNQ1 potassium channel | P51787 | CHO-K1 KCNQ1, thallium flux FluxOR fluorescence; stronger effect = higher value | B-score at 10 µM | hit rate 0.35% among 310,000 | AID 2648;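 active = fluorescence ratio B-score, a plate-corrected score, at least three library SD, with initial intensity B-score within 5 SD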
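System: CHO-K1 cells stably expressing KCNQ1 / Medium: assay buffer for compound exposure, DMSO matched across wells / Reagent: thallium- and potassium-containing depolarizing buffer / Compound: one concentration, matched DMSO / Incubation: 20 min compound pretreatment at room temperature / Measured by: kinetic FluxOR fluorescence, 10 s baseline plus 110 s post-stimulus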
KCNK3 inh – human KCNK3 channel inhibition, primary screen. CHO-KCNK3 thallium flux, FluxOR fluorescence; stronger effect = lower value. hit rate 0.84% among 340,000. B-score at 10 µM;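 active = B-score under library mean minus 4 SD, starting fluorescence ratio at most library mean plus 5 SD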;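 note: more negative B-score means stronger inhibition of thallium flux through KCNK3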
KCNK9 block conf – confirmation of human KCNK9 potassium channel inhibitors. shares compounds with KCNK9 inh. HEK293 KCNK9 cells, FluxOR thallium flux fluorescence. inhibition, % at 10 µM. hit rate 43% among 4,900. AID 492992;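 active = thallium signal inhibited by more than 5 SD of the compound-free buffer control wells, on both duplicate plates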
Kir2-1 spec – mouse Kir2.1 off-target activity of KCNK9 modulators; shares compounds with KCNK9 inh; hit rate 4% among 4,900; inhibition, % at 10 µM; Kir2.1 cells, FluxOR thallium flux fluorescence;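 active = thallium signal drop more than 5 SD beyond the mean of the no-compound control wells, seen in both duplicate plates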;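 note: signal is fluorescence rise after thallium addition divided by baseline fluorescence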
Target sequence (P35561 whole entry, looked up): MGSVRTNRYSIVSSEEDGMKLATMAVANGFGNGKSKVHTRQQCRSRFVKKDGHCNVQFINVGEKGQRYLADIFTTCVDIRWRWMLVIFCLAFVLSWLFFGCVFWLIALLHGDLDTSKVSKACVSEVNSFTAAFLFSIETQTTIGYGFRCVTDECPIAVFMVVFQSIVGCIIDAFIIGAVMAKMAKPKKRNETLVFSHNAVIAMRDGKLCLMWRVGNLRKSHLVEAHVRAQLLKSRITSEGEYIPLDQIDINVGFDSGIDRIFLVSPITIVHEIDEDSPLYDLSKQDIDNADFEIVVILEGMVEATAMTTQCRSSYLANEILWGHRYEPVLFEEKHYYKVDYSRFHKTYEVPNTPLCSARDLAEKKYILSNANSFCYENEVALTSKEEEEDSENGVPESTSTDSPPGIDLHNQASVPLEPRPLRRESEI
KCNK9 uninduced – second counter-screen for KCNK9 modulators: effect in non-induced cells | AID 492997 | shares compounds with KCNK9 inh | inhibition, % at 10 µM | hit rate 40% among 4,900 | non-induced KCNK9-HEK293, FluxOR thallium flux;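 active = thallium signal drop beyond 5 SD of the untreated control mean, on both duplicate plates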
Numbers stand for hits; . = inactive; / = no result given.

SMILES	hERG rescue	KCNQ1 inh	KCNK9 inh	KCNQ1 pot	KCNK3 inh	KCNK9 block conf	Kir2-1 spec	KCNK9 uninduced
O=C(O)Cn1c(=O)c2c3c(sc2n(Cc2ccccc2F)c1=O)CCCC3	.	.	.	.	.	/	/	/
N#Cc1nc(-c2ccc(Cl)cc2)oc1N1CCCCC1	.	.	-8.3	.	.	.	.	30%
OC(CSc1c(Cl)cccc1Cl)CN1CCN(c2ccccc2F)CC1 (centres undefined)	.	.	.	.	.	.	.	.
CC(C)c1ccc(S(=O)(=O)/N=C2\C=C(NS(=O)(=O)c3ccccc3)C(=O)c3ccccc32)cc1	.	18	-9.37	.	.	32.0%	.	32.5%
Cc1ccc(N2CC(C(=O)Nc3ccccc3OC(F)F)CC2=O)cc1 (centres undefined)	/	/	/	/	.	/	/	/
O=C(Cn1cc2c(n1)CCCC2)Nc1cc(-c2cccc(Cl)c2)no1	.	.	-15	.	.	60%	.	.
CCOc1ccc2[nH]c(=O)c(CN(CCc3ccccc3)C(=O)N3CCOCC3)cc2c1	.	.	.	.	.	/	/	/
Nc1c(C(=O)Nc2cccc(F)c2)nnn1-c1ccc2c(c1)OCCO2	.	.	.	.	.	/	/	/
CCN(CC)S(=O)(=O)c1cc(C(=O)N2CCc3ccccc32)ccc1Cl	.	.	.	.	.	.	.	.
COc1ccc(C(=O)N2CCCC(Nc3ccc(C)c(C)c3)C2)cc1F (centres undefined)	.	.	.	.	.	/	/	/
Cc1ccc(C(C)C)c(OCCNCCc2ccccc2)c1	.	.	.	.	.	.	50%	.
COc1ccc(/C=N/NC(=O)CN(C)C(=O)OCc2ccccc2)cc1OC	.	.	.	.	.	/	/	/
COc1ccccc1CC(=O)Nc1nc(-c2ccc(F)c(F)c2)cs1	.	.	-17	.	.	.	.	39%
Clc1cccc(-c2nc(NCCN3CCOCC3)c3ccccc3n2)c1	.	.	.	.	.	/	/	/
N#Cc1cc(N)ccc1Sc1ccc(Cl)cc1	.	.	-8.5	.	.	38%	.	32%
CN(C)c1ccc(N=c2sc3ccccc3n2C)cc1	.	.	.	.	.	.	.	.
CCOC(=O)c1c(N)sc(C(O)(C(F)(F)F)C(F)(F)F)c1-c1ccc(F)cc1	.	.	-9.27	.	-12.2	54.0%	.	39.0%
O=C(CN1C(=O)S/C(=C\c2cc(Cl)c(O)c(Cl)c2)C1=O)Nc1ccccc1	12	.	.	.	.	.	.	.
O=C(CSc1nc(=O)n2ccccc2n1)NCc1ccc(F)cc1	.	.	.	.	.	/	/	/
O=C(COc1ccccc1Cl)NNC(=O)c1ccc(-n2cncn2)c([N+](=O)[O-])c1	/	/	/	/	.	/	/	/
OC(COc1ccc(CNCc2cccnc2)cc1)CN1CCc2ccccc2C1 (centres undefined)	.	.	.	.	.	/	/	/
O=C(c1ccc2c(=O)n3c(nc2c1)CCC3)N1CCCSC1=Nc1ccccc1	.	.	.	.	.	/	/	/
CCOC(=O)c1c(NC(=O)c2cccs2)sc(C(=O)N(C)C)c1C	.	.	.	.	.	/	/	/
CCCCCCCCCCOC(=O)Cn1c(COc2ccccc2OC)[n+](C)c2ccccc21	.	.	-15.2	.	.	78.5%	84.5%	41.5%
CC1(NC(=O)Nc2cccc3ccccc23)CCS(=O)(=O)C1 (centres undefined)	.	.	.	.	.	/	/	/
COc1ccc(/C=N/Nc2cc(N3CCCC3)nc(N3CCCC3)n2)cc1	.	8	.	.	.	.	.	.
